Experimental data taken from the M2OR odorant receptor database.

What was measured:
Conditions in all cases: stereoisomer not certain
[1] = system: O51V1 L36F N51T G96W
Outline: (§1)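 Whether a receptor–molecule pair is responsive (active) rests on the original authors' judgment that its measured signal was statistically different from baseline. Pairs without that judgment are non-responsive (inactive). Sources used varied assay methods, commonly transient luciferase assays in mammalian cell lines.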

[2] = system: O52A1
Outline: as §1

[3] = system: O52B6 V288I
Outline: as §1

[4] = system: O52E2 R264C
Outline: as §1

[5] = system: O52E4
Outline: as §1

[6] = system: O52E5
Outline: as §1

[7] = system: O52E8
Outline: as §1

[8] = system: O52H1 A89T H130R C242R
Outline: as §1

[9] = system: O52H1 H130R C242R
Outline: as §1

[10] = system: O52H1
Outline: as §1

Measured: odorant receptor agonist call;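 note: active if original authors judged signal statistically different from baseline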

Chain of O52E8 (as listed by the source): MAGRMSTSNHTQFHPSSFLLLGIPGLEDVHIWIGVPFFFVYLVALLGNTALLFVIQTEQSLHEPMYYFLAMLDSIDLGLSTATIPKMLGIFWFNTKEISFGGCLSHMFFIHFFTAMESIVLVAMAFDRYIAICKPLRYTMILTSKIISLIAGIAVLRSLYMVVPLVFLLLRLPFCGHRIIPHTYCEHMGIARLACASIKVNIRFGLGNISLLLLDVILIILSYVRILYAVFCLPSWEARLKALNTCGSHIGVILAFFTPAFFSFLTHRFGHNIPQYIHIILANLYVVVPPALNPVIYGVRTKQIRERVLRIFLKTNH
Chain of O52H1 (as listed by the source): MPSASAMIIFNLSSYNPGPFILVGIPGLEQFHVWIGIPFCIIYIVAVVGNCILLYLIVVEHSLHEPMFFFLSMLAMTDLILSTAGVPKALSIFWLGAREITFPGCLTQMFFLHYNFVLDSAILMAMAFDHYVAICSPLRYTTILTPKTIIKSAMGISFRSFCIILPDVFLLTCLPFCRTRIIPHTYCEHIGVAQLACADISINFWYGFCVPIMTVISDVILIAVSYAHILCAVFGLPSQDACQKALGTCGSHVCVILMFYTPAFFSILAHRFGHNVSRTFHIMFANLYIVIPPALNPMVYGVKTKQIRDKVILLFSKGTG
Chain of O52E4 (as listed by the source): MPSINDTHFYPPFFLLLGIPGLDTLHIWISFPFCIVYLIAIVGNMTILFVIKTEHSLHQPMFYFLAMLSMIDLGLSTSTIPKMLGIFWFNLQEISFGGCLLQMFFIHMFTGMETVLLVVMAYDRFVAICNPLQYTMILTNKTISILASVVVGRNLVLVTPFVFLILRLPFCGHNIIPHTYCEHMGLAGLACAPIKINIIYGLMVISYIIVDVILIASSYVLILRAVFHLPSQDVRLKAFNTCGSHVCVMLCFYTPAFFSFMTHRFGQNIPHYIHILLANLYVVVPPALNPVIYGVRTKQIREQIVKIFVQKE
Chain of O52A1 (as listed by the source): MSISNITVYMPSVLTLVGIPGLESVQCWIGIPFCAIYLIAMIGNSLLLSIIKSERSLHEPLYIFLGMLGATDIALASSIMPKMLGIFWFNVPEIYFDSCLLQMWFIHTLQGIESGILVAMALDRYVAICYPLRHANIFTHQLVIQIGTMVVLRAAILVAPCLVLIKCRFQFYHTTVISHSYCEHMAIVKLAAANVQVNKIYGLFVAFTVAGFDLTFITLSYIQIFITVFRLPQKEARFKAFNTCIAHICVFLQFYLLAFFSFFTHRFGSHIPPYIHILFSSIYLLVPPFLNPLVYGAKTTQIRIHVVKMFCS
Chain of O52E2 R264C (as listed by the source, stated change not applied): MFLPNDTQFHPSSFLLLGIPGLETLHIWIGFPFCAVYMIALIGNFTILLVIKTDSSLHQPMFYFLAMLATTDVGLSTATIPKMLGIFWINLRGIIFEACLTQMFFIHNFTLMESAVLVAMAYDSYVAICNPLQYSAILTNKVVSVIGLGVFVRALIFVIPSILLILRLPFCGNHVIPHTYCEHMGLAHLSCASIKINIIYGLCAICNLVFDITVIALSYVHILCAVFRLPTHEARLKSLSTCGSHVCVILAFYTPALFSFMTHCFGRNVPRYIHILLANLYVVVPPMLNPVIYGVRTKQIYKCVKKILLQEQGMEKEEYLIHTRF
Chain of O52E5 (as listed by the source): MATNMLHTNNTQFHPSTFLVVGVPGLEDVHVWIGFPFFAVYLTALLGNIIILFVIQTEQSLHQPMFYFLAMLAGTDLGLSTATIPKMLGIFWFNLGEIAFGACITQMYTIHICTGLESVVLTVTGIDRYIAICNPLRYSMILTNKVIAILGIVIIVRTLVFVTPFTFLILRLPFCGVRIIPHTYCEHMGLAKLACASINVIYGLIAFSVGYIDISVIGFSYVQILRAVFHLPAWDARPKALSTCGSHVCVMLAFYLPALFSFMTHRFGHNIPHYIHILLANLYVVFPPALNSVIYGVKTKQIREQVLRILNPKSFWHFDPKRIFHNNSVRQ
Chain of O52B6 V288I (as listed by the source, stated change not applied): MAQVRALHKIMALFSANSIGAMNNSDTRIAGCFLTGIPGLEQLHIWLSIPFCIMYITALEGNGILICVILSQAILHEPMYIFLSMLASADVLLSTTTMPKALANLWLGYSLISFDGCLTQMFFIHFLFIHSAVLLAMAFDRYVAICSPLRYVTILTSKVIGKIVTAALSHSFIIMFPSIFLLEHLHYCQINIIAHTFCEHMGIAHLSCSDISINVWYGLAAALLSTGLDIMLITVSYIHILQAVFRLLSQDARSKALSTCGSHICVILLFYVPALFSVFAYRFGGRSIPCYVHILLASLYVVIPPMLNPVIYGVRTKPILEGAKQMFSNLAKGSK

C=CCOC(=O)Cc1ccccc1
inactive: [1] | [2] | [3] | [4] | [5] | [6] | [7] | [8] | [9] | [10]

Cc1c([N+](=O)[O-])c(C)c([N+](=O)[O-])c(C(C)(C)C)c1[N+](=O)[O-]
inactive: [7] | [10]
